Experimental data as given in ChEMBL document CHEMBL4316616, “Efficacy of TLR7 agonistic imidazoquinoline as immunochemotherapeutic agent against P. Berghei ANKA infected rodent host” (Bioorg Med Chem Lett, 2019).
Calls of active or inactive are those of the source. The rule behind the calls is not given here.

Experiments:
Plasmodium berghei [1] = test: Antiparasitic activity against Plasmodium berghei ANKA infected in Laca mouse assessed as reduction in CD3+ cell level in brain at 10 ug, ip administered for 4 days measured on day 10 by flow cytometry; assay type: functional, organism-based
Plasmodium berghei [2] = test: Antiparasitic activity against Plasmodium berghei ANKA infected in Laca mouse assessed as increase in Treg cell level in brain at 10 ug, ip administered for 4 days measured on day 10 by flow cytometry; assay type: functional, organism-based
Plasmodium berghei [3] = test: Antiparasitic activity against Plasmodium berghei ANKA infected in Laca mouse assessed as increase in Treg cell level in brain at 10 ug, ip co-administered with chloroquine for 4 days measured on day 21 by flow cytometry; assay type: functional, organism-based
Plasmodium berghei [4] = test: Antiparasitic activity against Plasmodium berghei ANKA infected in Laca mouse assessed as increase in Treg cell level in spleen at 10 ug, ip co-administered with chloroquine for 4 days measured on day 21 by flow cytometry; assay type: functional, organism-based
Plasmodium berghei [5] = test: Antiparasitic activity against Plasmodium berghei ANKA infected in Laca mouse assessed as parasitemia at 10 ug, ip administered for 4 days measured on day 7 by Giemsa-staining based assay; assay type: functional
Plasmodium berghei [6] = test: Antiparasitic activity against Plasmodium berghei ANKA infected in Laca mouse assessed as decrease in Treg cell level in brain at 10 ug, ip co-administered with chloroquine for 4 days measured on day 10 by flow cytometry
Plasmodium berghei [7] = test: Antiparasitic activity against Plasmodium berghei ANKA infected in Laca mouse assessed as increase in CD3+ cell level in spleen at 10 ug, ip administered for 4 days measured on day 10 by flow cytometry; assay type: functional, organism-based
Plasmodium berghei [8] = test: Antiparasitic activity against Plasmodium berghei ANKA infected in Laca mouse assessed as increase in serum IL-27 level at 10 ug, ip administered for 4 days measured on day 10 by sandwich ELISA; assay type: functional, organism-based
Plasmodium berghei [9] = test: Antiparasitic activity against Plasmodium berghei ANKA infected in Laca mouse assessed as increase in serum IL-12 level at 10 ug, ip administered for 4 days measured on day 10 by sandwich ELISA; assay type: functional, organism-based
Plasmodium berghei [10] = test: Antiparasitic activity against Plasmodium berghei ANKA infected in Laca mouse assessed as parasitemia at 10 ug, ip co-administered with chloroquine for 4 days measured on day 30 by Giemsa-staining based assay; assay type: functional
Plasmodium berghei [11] = test: Antiparasitic activity against Plasmodium berghei ANKA infected in Laca mouse assessed as increase in IFN-gamma level in serum at 10 ug, ip administered for 4 days measured on day 10 by sandwich ELISA
Plasmodium berghei [12] = test: Antiparasitic activity against Plasmodium berghei ANKA infected in Laca mouse assessed as reduction in CD4+ cell level in brain at 10 ug, ip co-administered with chloroquine for 4 days measured on day 21 by flow cytometry; assay type: functional, organism-based
Plasmodium berghei [13] = test: Antiparasitic activity against Plasmodium berghei ANKA infected in Laca mouse assessed as increase in Treg cell level in spleen at 10 ug, ip administered for 4 days measured on day 10 and 21 by flow cytometry; assay type: functional, organism-based
Plasmodium berghei [14] = test: Antiparasitic activity against Plasmodium berghei ANKA infected in Laca mouse assessed as increase in serum IL-12 level at 10 ug, ip co-administered with chloroquine for 4 days measured on day 10 by sandwich ELISA; assay type: functional, organism-based
Plasmodium berghei [15] = test: Antiparasitic activity against Plasmodium berghei ANKA infected in Laca mouse assessed as change in Treg cell level in spleen at 10 ug, ip co-administered with chloroquine for 4 days measured on day 10 and 21 by flow cytometry; assay type: functional, organism-based
Plasmodium berghei [16] = test: Antiparasitic activity against Plasmodium berghei ANKA infected in Laca mouse assessed as increase in serum IL-10 level at 10 ug, ip co-administered with chloroquine for 4 days measured on day 10 by sandwich ELISA; assay type: functional, organism-based
Plasmodium berghei [17] = test: Antiparasitic activity against Plasmodium berghei ANKA infected in Laca mouse assessed as reduction in parasitemia at 10 ug, ip administered for 4 days measured on day 9 by Giemsa-staining based assay; assay type: functional, organism-based
[18] = Toxicity in Laca mouse infected with Plasmodium berghei ANKA assessed as death at 10 ug, ip co-treated with chloroquine for 4 days measured on day 30; assay type: organism-based; details: in vivo, 96 h
How it was run: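 Mice (6/group) were infected i.p. with 1x10⁶ P. berghei ANKA parasitized RBCs on D0. TLR7 agonist was given i.p. plus chloroquine 10 mg/kg orally (0.2 mL/mouse each), daily D0–D3. Survival and parasitemia (Giemsa-stained thin blood smears of individual mice) were followed for about one month.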

Plasmodium berghei [19] = test: Antiparasitic activity against Plasmodium berghei ANKA infected in Laca mouse assessed as reduction in CD8+ cell level in brain at 10 ug, ip administered for 4 days measured on day 10 by flow cytometry; assay type: functional, organism-based
Plasmodium berghei [20] = test: Antiparasitic activity against Plasmodium berghei ANKA infected in Laca mouse assessed as reduction in CD8+ cell level in brain at 10 ug, ip co-administered with chloroquine for 4 days measured on day 21 by flow cytometry; assay type: functional, organism-based
[21] = Toxicity in Laca mouse infected with Plasmodium berghei ANKA assessed as death at 10 ug, ip co-treated with chloroquine for 4 days measured on day 30; details: in vivo, 96 h
Plasmodium berghei [22] = test: Antiparasitic activity against Plasmodium berghei ANKA infected in Laca mouse assessed as decrease in serum TNFalpha level at 10 ug, ip co-administered with chloroquine for 4 days measured on day 10 by sandwich ELISA; assay type: functional, organism-based
Plasmodium berghei [23] = test: Antiparasitic activity against Plasmodium berghei ANKA infected in Laca mouse assessed as reduction in CD3+ cell level in brain at 10 ug, ip co-administered with chloroquine for 4 days measured on day 10 by flow cytometry; assay type: functional, organism-based
Plasmodium berghei [24] = test: Antiparasitic activity against Plasmodium berghei ANKA infected in Laca mouse assessed as increase in CD3+ cell level in spleen at 10 ug, ip co-administered with chloroquine for 4 days measured on day 10 by flow cytometry; assay type: functional, organism-based
[25] = Toxicity in Laca mouse infected with Plasmodium berghei ANKA assessed as body weight loss at 10 ug, ip administered for 4 days; assay type: organism-based; details: in vivo, 96 h
[26] = Toxicity in Laca mouse infected with Plasmodium berghei ANKA assessed as death at 10 ug, ip administered for 4 days measured on day 15; assay type: organism-based; details: in vivo, 96 h
How it was run: (§1)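 Six mice per group received 1x10⁶ parasitized RBCs (P. berghei ANKA) i.p. on D0. TLR7 agonist was given i.p., 0.2 mL/mouse, daily D0–D3. PBS-treated infected and uninfected groups served as controls. Survival was monitored alongside parasitemia from Giemsa-stained thin blood smears.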

[27] = Toxicity in Laca mouse infected with Plasmodium berghei ANKA assessed as death at 10 ug, ip administered for 4 days measured on day 9; assay type: organism-based; details: in vivo, 96 h; how it was run: as §1
Plasmodium berghei [28] = test: Antiparasitic activity against Plasmodium berghei ANKA infected in Laca mouse assessed as reduction in CD8+ cell level in brain at 10 ug, ip co-administered with chloroquine for 4 days measured on day 10 by flow cytometry; assay type: functional, organism-based
[29] = Toxicity in Laca mouse infected with Plasmodium berghei ANKA assessed as death at 10 ug, ip administered for 4 days measured on day 10 and 21; assay type: organism-based; details: in vivo, 96 h; how it was run: as §1
Plasmodium berghei [30] = test: Antiparasitic activity against Plasmodium berghei ANKA infected in Laca mouse assessed as increase in serum IL-10 level at 10 ug, ip administered for 4 days measured on day 10 by sandwich ELISA; assay type: functional, organism-based
Plasmodium berghei [31] = test: Antiparasitic activity against Plasmodium berghei ANKA infected in Laca mouse assessed as reduction in CD4+ cell level in brain at 10 ug, ip administered for 4 days measured on day 10 and 21 by flow cytometry; assay type: functional, organism-based
Plasmodium berghei [32] = test: Antiparasitic activity against Plasmodium berghei ANKA infected in Laca mouse assessed as reduction in parasitemia at 10 ug, ip co-administered with chloroquine for 4 days measured on day 25 by Giemsa-staining based assay; assay type: functional, organism-based
Plasmodium berghei [33] = test: Antiparasitic activity against Plasmodium berghei ANKA infected in Laca mouse assessed as decrease in serum TNFalpha level at 10 ug, ip administered for 4 days measured on day 10 by sandwich ELISA; assay type: functional, organism-based
Plasmodium berghei [34] = test: Antiparasitic activity against Plasmodium berghei ANKA infected in Laca mouse assessed as reduction in CD3+ cell level in brain at 10 ug, ip co-administered with chloroquine for 4 days measured on day 21 by flow cytometry; assay type: functional, organism-based
Plasmodium berghei [35] = test: Antiparasitic activity against Plasmodium berghei ANKA infected in Laca mouse assessed as reduction in parasitemia at 10 ug, ip co-administered with chloroquine for 4 days measured on day 23 by Giemsa-staining based assay; assay type: functional, organism-based
Plasmodium berghei [36] = test: Antiparasitic activity against Plasmodium berghei ANKA infected in Laca mouse assessed as increase in IFN-gamma level in serum at 10 ug, ip co-administered with chloroquine for 4 days measured on day 10 by sandwich ELISA
Plasmodium berghei [37] = test: Antiparasitic activity against Plasmodium berghei ANKA infected in Laca mouse assessed as reduction in CD4+ cell level in brain at 10 ug, ip co-administered with chloroquine for 4 days measured on day 10 and 21 by flow cytometry; assay type: functional, organism-based
Plasmodium berghei [38] = test: Antiparasitic activity against Plasmodium berghei ANKA infected in Laca mouse assessed as increase in serum IL-27 level at 10 ug, ip co-administered with chloroquine for 4 days measured on day 10 by sandwich ELISA; assay type: functional, organism-based
[39] = Toxicity in Laca mouse infected with Plasmodium berghei ANKA assessed as death at 10 ug, ip co-treated with chloroquine for 4 days measured on day 30; details: in vivo, 96 h; remark: listed apart in the source

For `CCCCc1nc2c(N)nc3ccccc3c2n1Cc1ccccc1`, the Activity (Plasmodium berghei [1]) was “Active”, the Activity (Plasmodium berghei [2]) was “Active” and the Activity (Plasmodium berghei [3]) was “Active”. The Activity (Plasmodium berghei [4]) was “Active”, the Activity (Plasmodium berghei [5]) was 5.7% and the Activity (Plasmodium berghei [6]) was “Active”. The Activity (Plasmodium berghei [7]) was “Active”, the Activity (Plasmodium berghei [8]) was “Active” and the Activity (Plasmodium berghei [9]) was “Active”. For the same molecule, the Activity (Plasmodium berghei [10]) was 11.65%, the Activity (Plasmodium berghei [11]) was “Active” and the Activity (Plasmodium berghei [12]) was “inactive”. The Activity (Plasmodium berghei [13]) was “Active”, the Activity (Plasmodium berghei [14]) was “Active” and the Activity (Plasmodium berghei [15]) was “Active”. For the same molecule, the Activity (Plasmodium berghei [16]) was “Active”, the Activity (Plasmodium berghei [17]) was “Active” and the Activity [18] was “Toxic”. For the same molecule, the Activity (Plasmodium berghei [19]) was “Active”, the Activity (Plasmodium berghei [20]) was “inactive” and the Activity [21] was “Toxic”. For the same molecule, the Activity (Plasmodium berghei [22]) was “Active”, the Activity (Plasmodium berghei [23]) was “Active” and the Activity (Plasmodium berghei [24]) was “Active”. The Activity [25] was “Toxic”, the Activity [26] was “Toxic” and the Activity [27] was “Toxic”. For the same molecule, the Activity (Plasmodium berghei [28]) was “Active”, the Activity [29] was “Toxic” and the Activity (Plasmodium berghei [30]) was “Active”. For the same molecule, the Activity (Plasmodium berghei [31]) was “Active”, the Activity (Plasmodium berghei [32]) was “inactive” and the Activity (Plasmodium berghei [33]) was “Active”. The Activity (Plasmodium berghei [34]) was “inactive”, the Activity (Plasmodium berghei [35]) was “Active” and the Activity (Plasmodium berghei [36]) was “Active”. The Activity (Plasmodium berghei [37]) was “Active”, the Activity (Plasmodium berghei [38]) was “Active” and the Activity [39] was “Toxic”.
